We go through 5 compounds from ChEMBL document CHEMBL1914355, “Discovery of new orally active prostaglandin D2 receptor antagonists” (Bioorg Med Chem, 2011).

Values after ≈ are worked out from the molar mass of the structure shown.

For data set [1], the target named is T1, Prostaglandin D2 receptor (Mus musculus, UniProt P70263).
T1 sequence (P70263 whole entry): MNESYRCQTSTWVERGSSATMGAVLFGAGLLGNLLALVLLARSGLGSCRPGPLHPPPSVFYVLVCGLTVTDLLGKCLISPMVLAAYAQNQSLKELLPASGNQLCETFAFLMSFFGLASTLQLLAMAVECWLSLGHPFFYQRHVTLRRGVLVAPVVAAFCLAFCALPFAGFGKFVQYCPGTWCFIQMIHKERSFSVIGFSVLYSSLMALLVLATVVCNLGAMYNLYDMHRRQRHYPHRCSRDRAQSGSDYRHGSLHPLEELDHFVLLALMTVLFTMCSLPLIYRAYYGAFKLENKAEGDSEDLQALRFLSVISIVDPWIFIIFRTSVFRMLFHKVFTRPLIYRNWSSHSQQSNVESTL
Briefly: Displacement of [3H]-PGD2 from mouse DP receptor expressed in CHO cells after 20 mins by liquid scintillation counting. In kind it is cell-based. The essentials: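 CHO-mDP membranes were incubated with 2.5 nM [³H]PGD₂ and graded compound concentrations in 25 mM HEPES-NaOH (1 mM EDTA, 5 mM MgCl₂, 10 mM MnCl₂, pH 7.4) for 20 min at room temperature. Bound ligand was collected on GF/B filters and washed with ice-cold Tris/NaCl/0.01% BSA, pH 7.4. Nonspecific binding was defined with excess unlabeled PGD₂. IC50 came from the regression curve; Ki = IC50/(1+[L]/Kd).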
In general terms: Displacement assays read how much labelled ligand stays bound in the presence of the test substance.

For the next data set, the target named is Prostacyclin receptor (Homo sapiens, UniProt P43119). Briefly: Displacement of [3H]Iloprost from human prostanoid IP receptor expressed in CHO cells after 30 mins by liquid scintillation counting. It counts as cell-based. The method, boiled down: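 Membranes from CHO cells stably expressing hIP were incubated with 5.0 nM [³H]iloprost and graded compound concentrations in 50 mM Tris-HCl (1 mM EDTA, 10 mM MgCl₂, pH 7.5) for 30 min at room temperature. Filters (GF/B) were washed with ice-cold Tris/NaCl pH 7.5, dried 60 min at 60 °C, and counted. Nonspecific binding used excess unlabeled iloprost. Ki = IC50/(1+[L]/Kd).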
Chain of Prostacyclin receptor (P43119 whole entry): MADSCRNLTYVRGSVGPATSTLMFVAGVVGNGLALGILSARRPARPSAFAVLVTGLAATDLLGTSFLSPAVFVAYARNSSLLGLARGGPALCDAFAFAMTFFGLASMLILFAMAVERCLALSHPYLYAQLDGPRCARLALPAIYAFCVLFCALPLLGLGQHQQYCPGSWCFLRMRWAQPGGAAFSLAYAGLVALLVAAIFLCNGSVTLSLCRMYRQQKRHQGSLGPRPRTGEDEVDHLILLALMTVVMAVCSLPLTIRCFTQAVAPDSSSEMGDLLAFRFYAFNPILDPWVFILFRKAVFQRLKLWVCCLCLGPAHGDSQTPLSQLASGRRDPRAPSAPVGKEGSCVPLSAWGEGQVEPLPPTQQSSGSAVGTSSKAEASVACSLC

Data set [2] concerns the target T1, Prostaglandin D2 receptor. Briefly: Antagonist activity at mouse prostanoid DP receptor expressed in CHO cells assessed as inhibition of PGD2-induced intracellular cAMP production after 10 mins by enzyme immunoassay. It counts as functional, cell-based. The essentials:
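CHO cells expressing mDP seeded at 1 × 10⁵ cells/well and grown 2 days. They were rinsed and preincubated ~10 min at 37 °C in MEM with 2 µM diclofenac, then ~10 min in assay medium (MEM, 0.1% BSA, 1 mM IBMX, 2 µM diclofenac). Compound plus 10 nM PGD₂ was added for 10 min at 37 °C. TCA stop, tri-n-octylamine/chloroform extraction, cAMP by EIA. IC50 taken from % of maximal cAMP rise without compound.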

In data set [3] the target is T2, Prostaglandin D2 receptor (Homo sapiens, UniProt Q13258).
T2 sequence (Q13258 whole entry): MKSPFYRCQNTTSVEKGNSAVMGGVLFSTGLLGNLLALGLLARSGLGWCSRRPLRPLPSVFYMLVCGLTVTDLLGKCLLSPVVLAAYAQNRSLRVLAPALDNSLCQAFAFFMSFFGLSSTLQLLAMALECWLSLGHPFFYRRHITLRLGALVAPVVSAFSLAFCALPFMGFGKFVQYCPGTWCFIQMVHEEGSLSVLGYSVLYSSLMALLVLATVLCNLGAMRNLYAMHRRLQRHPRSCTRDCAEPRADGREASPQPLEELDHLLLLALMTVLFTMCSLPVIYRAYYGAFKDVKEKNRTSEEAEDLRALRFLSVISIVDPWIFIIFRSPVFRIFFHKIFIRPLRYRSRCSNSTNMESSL
Briefly: Antagonist activity at prostanoid DP receptor in human platelet rich plasma assessed as inhibition of PGD2-induced intracellular cAMP production after 10 mins by enzyme immunoassay. It counts as functional, cell-based. Particulars: in the assay text read “after 15 mins” for “after 10 mins”. The essentials:
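Human PRP with EDTA (~10 mmol/L) was spun at 1500 G for 15 min. Platelets were resuspended in PPP at 5.0 × 10⁵/µL with IBMX (8 mmol/L final) and an EP3 antagonist, then held 5 min at 37 °C. Compound was added for 10 min at 37 °C, then PGD₂ (3 µmol/L final) for 15 min. TCA stop, tri-n-octylamine extraction, cAMP EIA. IC50 derived from inhibition ratio.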

Data set [4] can be described thus: Kinetic solubility of the compound. Particulars: read-out: Kinetic_solubility. In kind it is physicochemical.
Data set [5] deals with Cavia porcellus. Nature of the data set: Inhibition of PGD2-induced vascular permeability in Hartley guinea pig conjunctiva at 0.1 mg/kg, po administered 1 hr before antigen challenge measured after 30 mins. In kind it is functional. The essentials: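 Guinea pigs (n = 8) were dosed orally 1 h before topical PGD₂ challenge (20 µL/eye). 5% Evans blue (1 mL/kg iv) was given immediately after challenge. After 30 min the conjunctiva was excised and dye extracted in DMF at 37 °C, with absorbance read at 620 nm. Dunnett's test versus control.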

A short description of data set [6]: Volume of distribution at steady state in rat at 1 mg/kg, iv administered as single dose. The following applies: in vivo, read-out: Vdss. The arrangement: dose 1 mg/kg, route intravenous. It counts as ADME, organism-based. The method, boiled down:
(§1)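 Fasted male rats (n = 3) received a single 1 mg/kg iv dose in 30% HP-β-CD with 5% DMSO and 1 eq NaHCO₃. Jugular blood was drawn into heparin before dosing and at 5, 15, 30 min and 1, 2, 4, 6, 8, 24 h. Plasma was obtained by centrifugation at 4 °C. Parameters came from the plasma concentration-time course.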

The nature of data set [7]: AUC (0 to infinity) in rat at 1 mg/kg, po administered as single dose. Set-up: time infinity, dose 1 mg/kg, route oral. The following applies: plasma. It counts as ADME, organism-based. The essentials: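 Fasted male rats (n = 3) given a single oral dose of 1 mg/kg in 0.5% MC. Heparinized jugular vein blood sampled pre-dose and at 15, 30 min and 1, 2, 4, 6, 8, 24 h. Plasma separated by centrifugation at 4 °C and kept at -80 °C. AUC derived from the plasma concentration–time profile.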

Data set [8] in a line: Cmax in rat at 1 mg/kg, po administered as single dose. The following applies: in vivo. Set-up: dose 1 mg/kg, route oral. It counts as ADME, organism-based. The essentials:
(§2)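 Fasted male rats (n = 3) received a single oral 1 mg/kg dose in 0.5% methylcellulose. Jugular blood was drawn into heparin before dosing and at 15, 30 min and 1, 2, 4, 6, 8, 24 h. Plasma was separated at 4 °C. Parameters came from the plasma concentration-time course.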

The nature of data set [9]: Oral bioavailability in rat at 1 mg/kg administered as single dose. In kind it is ADME, organism-based. Particulars: in vivo. The method, boiled down:
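Fasted male rats (n = 3) were given 1 mg/kg orally in 0.5% methylcellulose and 1 mg/kg iv in 30% HP-β-CD/5% DMSO/NaHCO₃, each as a single dose. Plasma from serial jugular samples was analysed. Bioavailability was derived from oral versus iv exposure, corrected for dose (D_po, D_iv).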

A short description of data set [10]: Total clearance in rat at 1 mg/kg, iv administered as single dose. In kind it is ADME, organism-based. The arrangement: dose 1 mg/kg, route intravenous. Particulars: in vivo. The essentials: as §1
Data set [11] is described as follows: Half life in rat at 1 mg/kg, po administered as single dose. In kind it is ADME, organism-based. The arrangement: dose 1 mg/kg, route oral. The following applies: in vivo. The essentials: as §2
A short description of data set [12]: Half life in rat at 1 mg/kg, iv administered as single dose. It counts as ADME, organism-based. Set-up: dose 1 mg/kg, route intravenous. Particulars: in vivo. The essentials:
as §1

Data set [13] is described as follows: AUC (0 to infinity) in rat at 1 mg/kg, iv administered as single dose. In kind it is ADME, organism-based. The arrangement: time infinity, dose 1 mg/kg, route intravenous. Particulars: plasma. The essentials: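 Single IV dose of 1 mg/kg to fasted male rats (n = 3). Vehicle: 30% HP-b-CD containing 5% DMSO with NaHCO3 (1 eq). Jugular vein blood taken in heparinized syringe pre-dose and at 5, 15, 30 min and 1, 2, 4, 6, 8, 24 h. Plasma obtained by centrifugation at 4 °C and stored at -80 °C. AUC derived from the plasma concentration–time course.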

A short description of data set [14]: Cmax in rat at 1 mg/kg, po administered as single dose. Particulars: in vivo.
The subject of data set [15] is Cavia porcellus. Nature of the data set: Inhibition of OVA-induced vascular permeability in Hartley guinea pig conjunctiva at 1 mg/kg, po administered 1 hr before antigen challenge measured after 30 mins. In kind it is functional. The method, boiled down:
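Male Hartley guinea pigs were sensitized ip with OVA (1 mg) plus inactivated B. pertussis. Two weeks later they were challenged topically with OVA (1%, 20 µL/eye), followed at once by Evans blue (20 mg/kg iv). Compound was given orally 1 h before challenge (n = 7). After 30 min the conjunctiva was removed, dye was extracted in DMF at 37 °C, and A620 was read against a standard curve. Dunnett's test was used.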

For `Cc1c(OC[C@@H]2CN(C)c3ccccc3O2)ccc(C(=O)Nc2cc(CC(=O)O)ccc2Cl)c1C`, the Ki is 28 nM in [1] and 3.5 µM on Prostacyclin receptor. Further, the IC50 in [2] stood at 54 nM.

Consider `Cc1cc2c(CC(=O)O)cccc2n1C(=O)c1ccc(OC[C@@H]2CN(C)c3ccccc3O2)cc1`, for which, in data set [3], the IC50 worked out at 57 nM. Moreover, the solubility kinetic in data set [4] is 8.2 µg/mL (≈ 17.4 µM). The compound further had an inhibition in vivo at 0.1 mg/kg in the data set with Cavia porcellus [5] of 67%.

`Cc1cc(OC[C@@H]2CN(C)c3ccccc3O2)cc(C)c1C(=O)Nc1cc(C(C)(C)C(=O)O)ccc1Cl`: the values for the IC50 in data set [3] and in data set [2] were 8.1 nM and 0.7 nM, respectively. Besides, in [6], the Vd was determined as 0.669 L/kg. For the same compound, the values for the AUC(0-inf) in data set [7] and in data set [13] were 8280 ng·h/mL and 9520 ng·h/mL, respectively. Moreover, at Prostacyclin receptor, the Ki is above 10 µM. For the same compound, the solubility kinetic in data set [4] was 490 µg/mL (≈ 937 µM). The compound further displayed a Cmax in [8] of 1670 ng/mL. Also, the bioavailability in data set [9] was found to be 87%. In data set [10], this compound registered a clearance of 1.8 mL/min/kg. Besides, the half-life is 336 min in data set [11] and 390 min in [12]. In addition, the inhibition in vivo at 0.1 mg/kg with Cavia porcellus [5] is 58%.

For `CN1C[C@@H](COc2ccc(C(=O)n3ccc4c(CC(=O)O)cccc43)cc2)Oc2ccccc21`, the Ki turned out to be 1700 nM in data set [1] and 2.5 µM at Prostacyclin receptor.

Regarding `Cc1cc(OC[C@@H]2CN(C)c3ccccc3O2)cc(C)c1C(=O)Nc1cc(CC(=O)O)ccc1Cl`, the figures for the Ki (in data set [1]; at Prostacyclin receptor) were 6.4 nM and above 10 µM, respectively. The IC50 in [3] was found to be 4.4 nM; in [2], 7.6 nM. Also, the Vd in [6] is 0.622 L/kg. Also, the AUC(0-inf) stood at 8120 ng·h/mL in data set [7] and 11300 ng·h/mL in [13]. For the same compound, the solubility kinetic in data set [4] was found to be 407 µg/mL (≈ 822 µM). Besides, the Cmax in data set [14] came to 930 ng/mL. Also, the bioavailability in [9] was 72%. This compound registered a clearance in data set [10] of 1.6 mL/min/kg. Further, the half-life is 348 min in data set [11] and 372 min in data set [12]. The compound further came in with an inhibition in vivo at 0.1 mg/kg with Cavia porcellus [5] of 55%. The compound also registered an inhibition in vivo at 1 mg/kg in the data set with Cavia porcellus [15] of 46%.

The term Ki denotes a measure of affinity in units of concentration, obtained from inhibition or displacement. A high value points to lower affinity. What is called IC50 is the concentration that gives 50% inhibition. Usually inhibition in vivo stands for the percentage by which the read-out fell short of the control. By AUC(0-inf) is commonly meant the area under the concentration-time curve extrapolated to infinity. The low end stands for low exposure, the high end for high exposure. By Cmax is commonly meant the highest concentration seen after dosing. The term bioavailability denotes dose-corrected exposure relative to a reference, in per cent. A high value points to much systemic uptake. By clearance is commonly meant the volume of plasma or blood freed of the substance per unit of time. Read a high clearance as a high capacity for elimination. What is called half-life is the time in which the quantity being followed falls by half. A high value points to slow loss.
